Screening results deposited in PubChem by Broad Institute.
Most compounds without a hit are left out; they make up all but 2.2% or so of the library.
HIV Env fusion = inhibitors of HIV-1 Env-driven cell-cell fusion, primary screen, HeLa-JRFL effector, CEM21 target cells, luciferase; inhibition, % at 12.3 µM; AID 651610, 2012; 360,000 tested, 1.1% active;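 active means mean replicate inhibition score of at least 50 and every replicate individually at or above 50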;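 further: 0% = plate neutral controls and 100% = maraviroc near 300 nM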
rRNA inh HTS = reduced GFP signal of wild-type E. coli, primary screen, bacterial rRNA inhibitor project, GFP/RFP fluorescence, OD600, single point. E. coli WT GFP vs humanized-ribosome RFP mutants, 24 h; hits give low values; DMSO median 0, no signal -100. GFP signal change (wild-type ribosome), % (test concentration not listed). 350,000 tested, 1.6% active. AID 720706, 2013;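 active means significant combined selectivity score with lowered wild-type GFP, culture density cut under 30%, mutant RFP and density less affected; inactive means any of these conditions unmet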
PDI turbidity = inhibitors of human PDI, primary screen, biochemical, turbidity, single point, plate reader; PDI insulin aggregation turbidity, A650, 90 min; inhibition, % at 10 µM; 350,000 tested, 0.052% active;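 active means mean inhibition across replicates of 30% or more, whatever share of single replicates reach that level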
FN deposit inh = inhibitors of fibronectin matrix deposition, primary screen, AH1F cells, Alexa488-fibronectin fluorescence, plate reader. AH1F fibroblasts, overnight. AID 743247, 2014. 350,000 tested, 0.086% active. inhibition, % at 12.6 µM;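 active means mean inhibition across replicates of 30% or more, regardless of how many single replicates reach that level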;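 further: positive control wells lacked labelled fibronectin entirely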
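Assay system: AH1F fibroblasts / Quantity: 10000 cells per well / Medium: DMEM plus 2% serum, read in PBS / Reagent: labelled fibronectin 24 nM / Dosing: single dose, pinned / Times: 1 h cell attachment, overnight exposure to compound and label / Signal: fluorescence, ex 485 nm, em 525 nm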
PvdQ acylase = P. aeruginosa PvdQ acylase inhibitors, primary screen, biochemical, fluorescence, plate reader and imaging, single point | purified PvdQ acylase | inhibition, % at 10 µM | 340,000 tested, 0.063% active | AID 488965, 2010; in the data active means inhibition above about 30%, passing the limit was not always enough;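 further: 0% = vehicle neutral wells and 100% = reference inhibitor wells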
ERp5 block = inhibitors of ERp5-driven insulin aggregation, primary screen, biochemical, turbidity, absorbance 650 nm, single point | Protein disulfide-isomerase A6 (Homo sapiens), Q15084 | 90 min | inhibition, % at 9.99 µM | 350,000 tested, 0.05% active | AID 651711, 2012;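 active means mean replicate inhibition above about 25%, with every replicate also reaching it, limit read from the data, passing the limit was not always enough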
Target sequence (Q15084 whole entry, looked up): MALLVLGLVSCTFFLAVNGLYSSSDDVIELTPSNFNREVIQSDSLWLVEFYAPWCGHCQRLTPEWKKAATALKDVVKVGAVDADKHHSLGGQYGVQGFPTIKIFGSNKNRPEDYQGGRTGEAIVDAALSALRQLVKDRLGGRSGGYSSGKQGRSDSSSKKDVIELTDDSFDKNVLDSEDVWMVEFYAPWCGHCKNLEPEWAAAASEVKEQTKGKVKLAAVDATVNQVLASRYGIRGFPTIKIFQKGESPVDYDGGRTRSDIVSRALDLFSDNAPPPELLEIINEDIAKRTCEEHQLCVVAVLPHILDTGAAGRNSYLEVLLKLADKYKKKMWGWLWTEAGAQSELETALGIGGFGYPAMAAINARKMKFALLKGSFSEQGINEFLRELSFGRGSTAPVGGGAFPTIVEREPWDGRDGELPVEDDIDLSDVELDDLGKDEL
* marks the source's active call; other numbers are inactive results; / = not tested or not shown; [ ] = another dose, or the depositor's remark.

SMILES | HIV Env fusion | rRNA inh HTS | PDI turbidity | FN deposit inh | PvdQ acylase | ERp5 block
COc1cc(/C=N/Nc2ccccc2)ccc1O | -2 | -2 | 0 | 0 | -13 | 4
O=C(C[C@H]1CC[C@@H]2[C@H](COC[C@H](O)CN2C(=O)c2ccc(F)cc2)O1)Nc1nccs1 | / | 3 | / | -10 | / | 5
Cc1ccccc1-c1cnc2c(c1)C(=O)N([C@H](C)CO)C[C@@H](C)[C@H](CN(C)C(=O)CN(C)C)O2 | -38[16.7 µM] | 3 | / | -2 | / | 7
O=C(Nc1cc(S(=O)(=O)N2CCCCC2)ccc1Cl)c1ccccc1NS(=O)(=O)c1ccc(F)cc1 | 71* | / | -6 | -5 | -22 | 5
C[C@H](CO)N1C[C@H](C)[C@H](CN(C)S(=O)(=O)c2ccccc2)Oc2ncc(/C=C/c3ccccc3)cc2C1=O | 74*[16.7 µM] | -1 | / | 0 | / | -2
COC(=O)c1cc(NC(=O)c2cc(-c3ccc(Cl)cc3)oc2C(F)(F)F)ccc1N1CCOCC1 | 7 | -10 | -6 | -5 | -17 | 4
COCCn1c(SCC(=O)Nc2cc(C)on2)nc2c([nH]c3ccccc32)c1=O | 59* | 4 | 2 | -5 | / | 3
COc1ccc2c3c([nH]c2c1)[C@@H](CO)N(Cc1cccc(F)c1)CC31CCN(C(C)=O)CC1 | / | 1 | / | -15 | / | -5
C[C@@H]1CN([C@H](C)CO)C(=O)c2cc(NC(=O)NC3CCCCC3)ccc2O[C@@H](C)CCCCO[C@@H]1CN(C)C(=O)NC1CCCCC1 | 9[16.7 µM] | 0 | / | 0 | / | -1
CO[C@H]1CN(C)C(=O)c2ccc(NC(=O)NC(C)C)cc2OC[C@H](C)N(C(=O)NC(C)C)C[C@@H]1C | / | 1 | / | -4 | / | /
CCN(CC)c1ccc(/C=N/NC(=O)c2ccc(Br)o2)cc1 | -62 | -23* | -1 | -2 | -6 | 1
CC(NC(=O)c1ccc(CS(=O)(=O)c2ccc(Cl)cc2)o1)c1ccc2c(c1)OCCO2 (stereo unspecified) | / | -17* | -6 | / | -17 | -4
CCn1cc(C(=O)OCC(=O)Nc2ccc(C(C)C)cc2)c(=O)c2ccc(C)nc21 | 11 | -23* | -4 | -24 | 2 | 5
C[C@H](CO)N1C[C@H](C)[C@H](CN(C)C)OCCCC[C@H](C)Oc2ccc(NC(=O)Nc3ccc(F)cc3)cc2C1=O | -18[16.7 µM] | 2 | / | / | / | /
O=C(C[C@H]1C[C@H]2c3cc(NC(=O)C4CCC4)ccc3O[C@H]2[C@@H](CO)O1)NCc1ccc2c(c1)OCO2 | 78*[16.7 µM] | 2 | / | 0 | / | 4
CCOc1ccc(N2CC(C(=O)Nc3ccc(S(=O)(=O)N4CCCCC4)cc3)CC2=O)cc1 (stereo unspecified) | 67* | 12 | -25 | 5 | -8 | -3
Cc1ccc(Cn2ncc3c(N4CCN(C)CC4)ncnc32)cc1 | 3 | -2 | -2 | 2 | -14 | 3
CC(=O)Nc1ccc2c(c1)CC(=O)N(C)C[C@@H](C)[C@H](CN(C)C(=O)NC(C)C)O2 | / | 0 | / | -8 | / | /
COc1ccccc1CCNC(=O)Nc1cccc([N+](=O)[O-])c1 | 1 | -20* | 4 | -8 | -10 | -7
O=C(NCc1ccc(-c2nc3ccccc3s2)cc1)c1ccco1 | -19 | -20* | 9 | 0 | 3 | -3
Cc1cc(NC(=O)c2ccc(Br)c([N+](=O)[O-])c2)no1 | -12 | 4 | -5 | 4 | 64* | 2
CCOCCN1CCN(C2c3ccccc3CSc3ccccc32)CC1 (stereo unspecified) | 13 | -25* | -6 | 2 | 5 | -5
CC(C)C[C@H]1CN([C@@H](Cc2ccc(O)cc2)CN2CCC[C@H]2CN2C(=O)C(=O)NC[C@@H]2Cc2ccc(O)cc2)C(=O)C(=O)N1CCc1ccccc1 | 60* | -28* | / | 13 | / | 1
O=C1Nc2ccccc2/C1=N\N=C\C1=C(N2CCOCC2)C(=C\c2ccccc2)/CC1 | 64* | / | 4 | 3 | -7 | /
Cc1noc(C)c1S(=O)(=O)N(C)C[C@H]1Oc2ccc(NC(=O)Nc3ccc(F)cc3)cc2CC(=O)N([C@@H](C)CO)C[C@H]1C | 46[16.7 µM] | -3 | / | / | / | 8
SMILES | HIV Env fusion | rRNA inh HTS | PDI turbidity | FN deposit inh | PvdQ acylase | ERp5 block
CCC(=O)N(C)C[C@@H]1Oc2cc(C#Cc3ccccc3)ccc2S(=O)(=O)N([C@H](C)CO)C[C@H]1C | 66*[16.7 µM] | -21 | / | 7 | / | -4
CN1CCN(C(=O)C[C@@H]2CC[C@H]3[C@@H](COC[C@@H](O)CN3C(=O)Nc3ccc(Cl)cc3)O2)CC1 | / | -24 | / | 4 | / | -2
C[C@H]1CN([C@@H](C)CO)C(=O)Cc2cc(NC(=O)Nc3cccc4ccccc34)ccc2O[C@H]1CN(C)S(=O)(=O)c1ccc(Cl)cc1 | 62*[16.7 µM] | 2 | / | -11 | / | 8
CC(C)C#Cc1cnc2c(c1)C(=O)N([C@@H](C)CO)C[C@H](C)[C@@H](CN(C)C(=O)Cc1ccccn1)O2 | -28[16.7 µM] | 0 | / | -2 | / | -5
C[C@H]1CCCCO[C@H](CN(C)C(=O)Nc2ccc(F)cc2)[C@@H](C)CN([C@@H](C)CO)C(=O)c2cc(NC(=O)Nc3cccc4ccccc34)ccc2O1 | 33[16.7 µM] | 3 | / | 3 | / | 2
CC(=O)NC(=S)NNC(=O)CCc1ccccc1 | -4 | -24* | 9 | -8 | 0 | 3
Cc1c(C)c2ccc(OCC(=O)Nc3ccccn3)c(C)c2oc1=O | 83* | 5 | -5 | 1 | -2 | 6
CCOc1ccc(C(=O)Nc2cccc3cccnc23)cc1 | -14 | 8 | -21 | -3 | -3 | 14
Cn1nc(C(F)(F)F)c(-c2ccc(Br)cc2)c1NC(=O)c1cccnc1 | 2 | -44* | 6 | -12 | -7 | 3
COc1ccc2c3c(n(C)c2c1)[C@H](CO)N(Cc1ccccc1Cl)CC31CCN(C(=O)CN(C)C)CC1 | / | 1 | / | / | / | -9
COc1cc(C2c3cc4c(cc3OC(N3CCCCC3)C2C)OCO4)cc(OC)c1O (stereo unspecified) | -5 | 0 | -3 | / | -19 | -7
C[C@H](CO)N1C[C@H](C)[C@@H](CN(C)Cc2cccc(F)c2)Oc2ncc(C#CCc3ccccc3)cc2C1=O | / | -35* | / | -4 | / | -1
O=C(OCc1nc2ccccc2s1)c1ccco1 | -33 | -7 | 0 | -11 | 46* | -1
Cc1cccc(-c2ccc([C@@H]3[C@H](CO)N4CCCCN(S(=O)(=O)c5cccc(C)c5)C[C@@H]34)cc2)c1 | / | -28* | / | / | / | 2
C[C@@H]1CN([C@H](C)CO)C(=O)c2cccc(NS(=O)(=O)c3cccs3)c2O[C@@H]1CN(C)CC1CCCCC1 | -8[16.7 µM] | 0 | / | -12 | / | 5
CC(C)C[C@H]1COCc2cn(nn2)CC[C@@H](Cc2cccc(Cl)c2)C(=O)N1 | / | -2 | / | -6 | / | /
COc1ccc(S(=O)(=O)N(C)C[C@@H]2Oc3c(NC(=O)c4ccncc4)cccc3C(=O)N([C@@H](C)CO)C[C@H]2C)cc1 | / | -2 | / | / | / | -4
Cc1cc(C)nc(N/N=C/c2cc(Br)ccc2O)n1 | -3 | -37* | -3 | -2 | 1 | 6
COc1ccc(Nc2nc(NCc3ccco3)nc(N/N=C/c3ccccc3F)n2)cc1 | -18 | -27* | 7 | 9 | 6 | 6
